# Source: ChEMBL document CHEMBL1671627, “Increasing trends in antimicrobial resistance among clinically important anaerobes and Bacteroides fragilis isolates causing nosocomial infections: emerging resistance to carbapenems” (2008)
# How the values were obtained:
# Format in all cases: functional
# [1] = test system: Prevotella bivia; assay: Antibacterial activity against Prevotella bivia by CLSI agar dilution method in presence of Tazobactam
# Procedure, shortened: (§1)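 Agar dilution per CLSI guidelines on nonduplicate anaerobic bloodstream isolates collected at NTUH, January to December 2006. Isolates were spotted by Steers replicator onto supplemented Brucella blood agar and incubated anaerobically for 48 h at 35°C. MIC was the lowest drug concentration that inhibited growth. B. fragilis ATCC 25285, B. thetaiotaomicron ATCC 29741 and E. lentum ATCC 43055 were run as QC in each run.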
# [2] = test system: Clostridium paraputrificum; assay: Antibacterial activity against beta-lactamase producing Clostridium paraputrificum by CLSI agar dilution method in presence of Tazobactam
# Procedure, shortened: (§2)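 CLSI agar dilution MICs for anaerobic blood isolates (nonduplicate) collected from bloodstream-infection patients at a Taiwanese tertiary hospital, January–December 2006. Isolates were spotted by Steers replicator onto supplemented Brucella blood agar and incubated anaerobically for 48 h at 35°C. MIC was the lowest drug concentration inhibiting growth. Each run included B. fragilis ATCC 25285, B. thetaiotaomicron ATCC 29741 and E. lentum ATCC 43055 as quality-control strains.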
# [3] = test system: Bacteroides thetaiotaomicron; assay: Antibacterial activity against beta-lactamase producing Bacteroides thetaiotaomicron assessed as resistant isolates by CLSI agar dilution method
# [4] = test system: Prevotella bivia; assay: Antibacterial activity against Prevotella bivia assessed as resistant isolates by CLSI agar dilution method in presence of Tazobactam
# Procedure, shortened: (§3)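 207 nonduplicate anaerobic blood isolates from patients with bloodstream infections at NTUH, collected January–December 2006. MICs were determined by agar dilution following CLSI guidelines. Inocula were applied with a Steers replicator onto supplemented Brucella blood agar and incubated 48 h at 35°C in an anaerobic chamber. MIC was the lowest concentration inhibiting growth. B. fragilis ATCC 25285, B. thetaiotaomicron ATCC 29741 and E. lentum ATCC 43055 served as controls in each run.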
# [5] = test system: Bacteroides fragilis; assay: Antibacterial activity against Bacteroides fragilis assessed as susceptible isolates by CLSI agar dilution method in presence of Tazobactam; procedure, shortened: as §1
# [6] = test system: Bacteroides fragilis; assay: Antibacterial activity against Bacteroides fragilis by CLSI agar dilution method in presence of Tazobactam; procedure, shortened: as §1
# [7] = test system: Phocaeicola vulgatus; assay: Antibacterial activity against beta-lactamase producing Bacteroides vulgatus assessed as susceptible isolates by CLSI agar dilution method in presence of Tazobactam; procedure, shortened: as §2
# [8] = test system: Clostridium septicum; assay: Antibacterial activity against beta-lactamase producing Clostridium septicum assessed as resistant isolates by CLSI agar dilution method in presence of Tazobactam; procedure, shortened: as §3
# [9] = test system: Finegoldia magna; assay: Antibacterial activity against beta-lactamase producing Finegoldia magna by CLSI agar dilution method in presence of Tazobactam; procedure, shortened: as §2
# [10] = test system: Fusobacterium mortiferum; assay: Antibacterial activity against Fusobacterium mortiferum by CLSI agar dilution method
# [11] = test system: Clostridium tertium; assay: Antibacterial activity against beta-lactamase producing Clostridium tertium by CLSI agar dilution method
# [12] = test system: Bacteroides uniformis; assay: Antibacterial activity against beta-lactamase producing Bacteroides uniformis by CLSI agar dilution method
# [13] = test system: Bacteroides uniformis; assay: Antibacterial activity against beta-lactamase producing Bacteroides uniformis assessed as resistant isolates by CLSI agar dilution method in presence of Tazobactam; procedure, shortened: as §3
# [14] = test system: Fusobacterium nucleatum; assay: Antibacterial activity against Fusobacterium nucleatum by CLSI agar dilution method in presence of Tazobactam; procedure, shortened: as §1
# [15] = test system: Peptoniphilus asaccharolyticus; assay: Antibacterial activity against beta-lactamase producing Peptoniphilus asaccharolyticus by CLSI agar dilution method in presence of Tazobactam; procedure, shortened: as §2
# [16] = test system: Peptoniphilus asaccharolyticus; assay: Antibacterial activity against beta-lactamase producing Peptoniphilus asaccharolyticus assessed as resistant isolates by CLSI agar dilution method
# [17] = test system: Prevotella melaninogenica; assay: Antibacterial activity against Prevotella melaninogenica assessed as susceptible isolates by CLSI agar dilution method
# [18] = test system: Phocaeicola vulgatus; assay: Antibacterial activity against beta-lactamase producing Bacteroides vulgatus by CLSI agar dilution method in presence of Tazobactam; procedure, shortened: as §2
# [19] = test system: Fusobacterium varium; assay: Antibacterial activity against Fusobacterium varium assessed as resistant isolates by CLSI agar dilution method
# [20] = test system: Clostridium paraputrificum; assay: Antibacterial activity against beta-lactamase producing Clostridium paraputrificum by CLSI agar dilution method
# [21] = test system: Veillonella parvula; assay: Antibacterial activity against Veillonella parvula by CLSI agar dilution method
# [22] = test system: Peptoniphilus asaccharolyticus; assay: Antibacterial activity against beta-lactamase producing Peptoniphilus asaccharolyticus by CLSI agar dilution method
# [23] = test system: Phocaeicola vulgatus; assay: Antibacterial activity against beta-lactamase producing Bacteroides vulgatus by CLSI agar dilution method
# [24] = test system: Bacteroides uniformis; assay: Antibacterial activity against beta-lactamase producing Bacteroides uniformis assessed as susceptible isolates by CLSI agar dilution method
# [25] = test system: Bacteroides uniformis; assay: Antibacterial activity against beta-lactamase producing Bacteroides uniformis assessed as susceptible isolates by CLSI agar dilution method in presence of Tazobactam; procedure, shortened: as §1
# [26] = test system: Prevotella melaninogenica; assay: Antibacterial activity against Prevotella melaninogenica assessed as resistant isolates by CLSI agar dilution method in presence of Tazobactam; procedure, shortened: as §3
# [27] = test system: Peptostreptococcus anaerobius; assay: Antibacterial activity against beta-lactamase producing Peptostreptococcus anaerobius assessed as susceptible isolates by CLSI agar dilution method
# [28] = test system: Bacteroides uniformis; assay: Antibacterial activity against beta-lactamase producing Bacteroides uniformis assessed as resistant isolates by CLSI agar dilution method
# [29] = test system: Bacteroides caccae; assay: Antibacterial activity against beta-lactamase producing Bacteroides caccae by CLSI agar dilution method in presence of clavulanate; procedure, shortened: as §1
# [30] = test system: Phocaeicola vulgatus; assay: Antibacterial activity against beta-lactamase producing Bacteroides vulgatus assessed as resistant isolates by CLSI agar dilution method in presence of clavulanate; procedure, shortened: as §3
# [31] = test system: Clostridium perfringens; assay: microbe, parasite or virus in culture
# [32] = test system: Prevotella melaninogenica; assay: Antibacterial activity against Prevotella melaninogenica by CLSI agar dilution method in presence of clavulanate; procedure, shortened: as §1
# [33] = test system: Fusobacterium mortiferum; assay: Antibacterial activity against Fusobacterium mortiferum by CLSI agar dilution method in presence of clavulanate; procedure, shortened: as §1
# [34] = test system: Clostridium paraputrificum; assay: Antibacterial activity against beta-lactamase producing Clostridium paraputrificum by CLSI agar dilution method in presence of clavulanate; procedure, shortened: as §2
# [35] = test system: Bacteroides thetaiotaomicron; assay: Antibacterial activity against beta-lactamase producing Bacteroides thetaiotaomicron assessed as resistant isolates by CLSI agar dilution method in presence of clavulanate; procedure, shortened: as §3
# [36] = test system: Prevotella melaninogenica; assay: Antibacterial activity against Prevotella melaninogenica assessed as resistant isolates by CLSI agar dilution method in presence of clavulanate; procedure, shortened: as §3
# [37] = test system: Bacteroides thetaiotaomicron; assay: Antibacterial activity against beta-lactamase producing Bacteroides thetaiotaomicron assessed as susceptible isolates by CLSI agar dilution method in presence of clavulanate; procedure, shortened: as §1
# [38] = test system: Prevotella buccae; assay: Antibacterial activity against Prevotella buccae by CLSI agar dilution method in presence of clavulanate; conditions: Segatella buccae; procedure, shortened: as §1
smiles,measurement,setting,value
CCN1CCN(C(=O)N[C@@H](C(=O)N[C@@H]2C(=O)N3[C@@H]2SC(C)(C)[C@@H]3C(=O)O)c2ccccc2)C(=O)C1=O [PIPERACILLIN],MIC,[1],0.03 µg/mL
same,MIC50,[1],0.03 µg/mL
same,MIC90,[1],1 µg/mL
same,MIC50,[2],0.5 µg/mL
same,MIC90,[2],2 µg/mL
same,Activity,[3],37%
same,Activity,[4],0%
same,Activity,[5],95%
same,MIC50,[6],1 µg/mL
same,MIC90,[6],8 µg/mL
same,Activity,[7],96%
same,Activity,[8],0%
same,MIC,[9],0.03 µg/mL
same,MIC50,[9],0.03 µg/mL
same,MIC90,[9],2 µg/mL
same,MIC50,[10],2 µg/mL
same,MIC90,[10],8 µg/mL
same,MIC50,[11],0.25 µg/mL
same,MIC90,[11],2 µg/mL
same,MIC50,[12],> 128 µg/mL
same,MIC90,[12],> 128 µg/mL
same,Activity,[13],4%
same,MIC50,[14],0.5 µg/mL
same,MIC90,[14],2 µg/mL
same,MIC,[15],0.03 µg/mL
same,MIC50,[15],0.03 µg/mL
same,MIC90,[15],2 µg/mL
same,Activity,[16],3%
same,Activity,[17],71%
same,MIC50,[18],8 µg/mL
same,MIC90,[18],16 µg/mL
same,Activity,[19],10%
same,MIC50,[20],0.25 µg/mL
same,MIC90,[20],2 µg/mL
same,MIC,[21],1 µg/mL
same,MIC50,[22],0.12 µg/mL
same,MIC90,[22],8 µg/mL
same,MIC50,[23],> 128 µg/mL
same,MIC90,[23],> 128 µg/mL
same,Activity,[24],35%
same,Activity,[25],96%
same,Activity,[26],0%
same,Activity,[27],97%
same,Activity,[28],65%
CC1(C)S[C@@H]2[C@H](NC(=O)[C@H](N)c3ccc(O)cc3)C(=O)N2[C@H]1C(=O)O [AMOXICILLIN],MIC50,[29],8 µg/mL
same,MIC90,[29],32 µg/mL
same,Activity,[30],30%
same,MIC50,[31],0.5 µg/mL
same,MIC90,[31],2 µg/mL
same,MIC50,[32],4 µg/mL
same,MIC90,[32],16 µg/mL
same,MIC50,[33],2 µg/mL
same,MIC90,[33],4 µg/mL
same,MIC50,[34],0.5 µg/mL
same,MIC90,[34],2 µg/mL
same,Activity,[35],33%
same,Activity,[36],6%
same,Activity,[37],63%
same,MIC50,[38],4 µg/mL
same,MIC90,[38],16 µg/mL
